Here are results for 55 molecules from ChEMBL document CHEMBL4373651, “Indole compounds with N-ethyl morpholine moieties as CB2 receptor agonists for anti-inflammatory management of pain: synthesis and biological evaluation” (Medchemcomm, 2019).

Some results are limits rather than exact numbers.

One test concerns the target Cannabinoid receptor 1 (Homo sapiens, UniProt P21554). The test is described as follows: Agonist activity at human CB1 receptor expressed in CHO cells coexpressing Galpha16 assessed as reduction in forsklin-induced cAMP production incubated for 30 mins by cAMP Hunter assay based […] analysis. It counts as cell-based. The essentials: (§1)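 CHO cells expressing human CB1 or CB2 with Gα16, seeded overnight at 37 °C. Test compounds in stimulation buffer with 1 mM IBMX, 0.25% BSA and forskolin, 30 min at 37 °C. Cells lysed, cAMP read by enzyme fragment complementation chemiluminescence kit. Triplicate per dilution. Efficacy relative to CP-55940 reference run twice per plate. EC50 from means.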

The next test addresses Cannabinoid receptor 2 (Homo sapiens, UniProt P34972). The test is described as follows: Agonist activity at human CB2 receptor expressed in CHO cells coexpressing Galpha16 assessed as reduction in forsklin-induced cAMP production incubated for 30 mins by cAMP Hunter assay based […] analysis. It counts as functional, cell-based. The essentials:
as §1

A short description of test [1]: Selectivity ratio of EC50 for human CB1 receptor expressed in CHO cells coexpressing Galpha16 to EC50 for human CB2 receptor expressed in CHO cells coexpressing Galpha16. The essentials: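 Ratio of EC50 values from the CB1 and CB2 cAMP assays in CHO-Gα16 cells: 30 min compound exposure at 37 °C with 1 mM IBMX and forskolin, chemiluminescent cAMP read-out, triplicates.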

Cannabinoid receptor 1, sequence (P21554 whole entry, the tested form may be a part): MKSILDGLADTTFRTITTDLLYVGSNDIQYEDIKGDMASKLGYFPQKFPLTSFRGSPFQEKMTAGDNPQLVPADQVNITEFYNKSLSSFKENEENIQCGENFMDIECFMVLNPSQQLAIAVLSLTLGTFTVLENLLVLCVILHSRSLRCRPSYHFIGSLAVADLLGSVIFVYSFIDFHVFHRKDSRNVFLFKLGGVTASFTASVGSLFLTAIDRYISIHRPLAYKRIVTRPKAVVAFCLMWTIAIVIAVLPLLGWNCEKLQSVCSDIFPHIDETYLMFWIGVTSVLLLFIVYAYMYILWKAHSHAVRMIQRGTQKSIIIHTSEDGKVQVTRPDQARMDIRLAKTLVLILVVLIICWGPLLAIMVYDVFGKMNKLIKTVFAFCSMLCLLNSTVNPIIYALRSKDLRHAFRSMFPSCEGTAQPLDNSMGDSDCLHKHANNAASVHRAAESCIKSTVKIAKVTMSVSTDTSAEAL
Cannabinoid receptor 2, sequence (P34972 whole entry): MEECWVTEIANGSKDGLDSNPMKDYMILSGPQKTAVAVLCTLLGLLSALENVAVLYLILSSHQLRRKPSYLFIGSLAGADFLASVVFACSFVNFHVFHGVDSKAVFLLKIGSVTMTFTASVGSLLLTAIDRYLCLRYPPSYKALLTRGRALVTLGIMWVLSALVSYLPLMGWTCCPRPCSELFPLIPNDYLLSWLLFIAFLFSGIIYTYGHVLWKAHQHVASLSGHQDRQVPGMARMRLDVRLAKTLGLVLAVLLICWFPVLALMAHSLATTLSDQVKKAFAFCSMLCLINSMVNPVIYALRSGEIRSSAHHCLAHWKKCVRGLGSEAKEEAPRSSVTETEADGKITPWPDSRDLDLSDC

`Cc1c(CCN2CCOCC2)c2cc(Cl)ccc2n1CC(=O)NC1CCCCC1`: the EC50 entry on Cannabinoid receptor 1 (cho) and on Cannabinoid receptor 2 (cho) was “Not Active” each time.
`Cc1c(CCN2CCOCC2)c2cc(Cl)ccc2n1CC(=O)NCc1ccc2c(c1)OCO2`: the EC50 entry at Cannabinoid receptor 1 (cho) and at Cannabinoid receptor 2 (cho) was “Not Active” each time.
On to `Cc1c(CCN2CCOCC2)c2cc(Br)ccc2n1CC(=O)NCC1CC1`, for which the results for the EC50 result on Cannabinoid receptor 1 (cho) and on Cannabinoid receptor 2 (read-out: EC50) were “Not Active” and 5.4 µM, respectively.
In the case of `Cc1c(CC(=O)NC2CCCCC2)c2cc(Cl)ccc2n1CCN1CCOCC1`, the values for the EC50 entry at Cannabinoid receptor 1 (cho) and on Cannabinoid receptor 2 (read-out: EC50) were “Not Active” and over 100 µM, respectively.
Consider `Cc1c(CCN2CCOCC2)c2cc(Br)ccc2n1CC(=O)NCc1ccc2c(c1)OCO2`, for which the concentration for a half-maximal effect (EC50) result on Cannabinoid receptor 1 (cho) and on Cannabinoid receptor 2 (cho) was “Not Active” each time.
As to `Cc1c(CC(=O)N2CCCCC2)c2cc(F)ccc2n1CCN1CCOCC1`, the concentration giving a half-maximal response (EC50) entry on Cannabinoid receptor 1 (cho) and at Cannabinoid receptor 2 (cho) was “Not Active” in each case.
On to `Cc1c(CCN2CCOCC2)c2cc(Br)ccc2n1CC(=O)N1CCCC1`, for which the EC50 entry on Cannabinoid receptor 1 (cho) and at Cannabinoid receptor 2 (cho) was “Not Active” each time.
With `Cc1c(CCN2CCOCC2)c2cc(Cl)ccc2n1C(=O)N1CCCC1`, the EC50 result at Cannabinoid receptor 1 (cho) and on Cannabinoid receptor 2 (cho) was “Not Active” throughout.
For the molecule `Cc1c(CCN2CCOCC2)c2cc(F)ccc2n1CC(=O)NC1CC1`, the figures for the EC50 result on Cannabinoid receptor 1 (cho) and on Cannabinoid receptor 2 (read-out: EC50) were “Not Active” and 3.9 µM, respectively.
Regarding `Cc1c(CC(=O)NC2CCCCC2)c2cc(F)ccc2n1CCN1CCOCC1`, the EC50 (usually the concentration needed to bring the measured effect to its halfway point) is “Not Active” at Cannabinoid receptor 1 (cho) and over 100 µM at Cannabinoid receptor 2 (read-out: EC50).
As for `Cc1c(CCN2CCOCC2)c2cc(F)ccc2n1CC(=O)NC1CCCCC1`, the concentration giving a half-maximal response (EC50) entry at Cannabinoid receptor 1 (cho) and on Cannabinoid receptor 2 (cho) was “Not Active” throughout.
`Cc1c(CC(=O)NCC2CC2)c2cc(Cl)ccc2n1CCN1CCOCC1`: in test [1], the “Ratio EC50” value was over 1000. Moreover, the values for the EC50 result on Cannabinoid receptor 1 (cho) and at Cannabinoid receptor 2 (read-out: EC50) were “Not Active” and 0.594 µM, respectively.
`COc1ccc2c(c1)c(CC(=O)N1CCCC1)c(C)n2CCN1CCOCC1`: the EC50 entry on Cannabinoid receptor 1 (cho) and on Cannabinoid receptor 2 (cho) was “Not Active” in each case.
Turning to `Cc1c(CCN2CCOCC2)c2cc(Cl)ccc2n1CC(=O)NCC1CC1`, the EC50 entry was “Not Active” on Cannabinoid receptor 1 (cho) and 14.3 µM on Cannabinoid receptor 2 (read-out: EC50).
For the molecule `Cc1c(CCN2CCOCC2)c2cc(Br)ccc2n1CC(=O)NC1CCCCC1`, the EC50 result at Cannabinoid receptor 1 (cho) and at Cannabinoid receptor 2 (cho) was “Not Active” in each case.
`COc1ccc2c(c1)c(CCN1CCOCC1)c(C)n2CC(=O)N1CCCC1`: the results for the EC50 result on Cannabinoid receptor 1 (cho) and on Cannabinoid receptor 2 (read-out: EC50) were “Not Active” and over 100 µM, respectively.
On to `Cc1c(CCN2CCOCC2)c2cc(Cl)ccc2n1C(=O)c1cccc(Cl)c1Cl`, for which the “Ratio EC50” value in test [1] is given as over 1000. The EC50 on Cannabinoid receptor 1 (read-out: EC50) stood at 79.8 µM; on Cannabinoid receptor 2 (read-out: EC50) it was 0.117 µM.
Turning to `Cc1c(CC(=O)N2CCCC2)c2cc(F)ccc2n1CCN1CCOCC1`, the EC50 entry at Cannabinoid receptor 1 (cho) and at Cannabinoid receptor 2 (cho) was “Not Active” throughout.
On to `Cc1c(CC(=O)NCC2CC2)c2cc(F)ccc2n1CCN1CCOCC1`, for which the EC50 result on Cannabinoid receptor 1 (cho) is “Not Active”; at Cannabinoid receptor 2 (read-out: EC50), 3.1 µM.
Turning to `Cc1c(CCN2CCOCC2)c2cc(Br)ccc2n1C(=O)c1cccc(Cl)c1Cl`, the “Ratio EC50” value in test [1] is recorded as over 1000. The EC50 is over 100 µM on Cannabinoid receptor 1 (read-out: EC50) and 0.0523 µM on Cannabinoid receptor 2 (read-out: EC50).
On to `COc1ccc2c(c1)c(CCN1CCOCC1)c(C)n2CC(=O)NCC1CC1`, for which the EC50 entry was “Not Active” on Cannabinoid receptor 1 (cho) and over 100 µM on Cannabinoid receptor 2 (read-out: EC50).
As for `COc1ccc2c(c1)c(CC(=O)NCC1CC1)c(C)n2CCN1CCOCC1`, the EC50 result at Cannabinoid receptor 1 (cho) and at Cannabinoid receptor 2 (cho) was “Not Active” throughout.
Consider `Cc1c(CCN2CCOCC2)c2cc(Br)ccc2n1CC(=O)NC1CC1`, for which the EC50 result at Cannabinoid receptor 1 (cho) is “Not Active”; on Cannabinoid receptor 2 (read-out: EC50), 8.2 µM.
`Cc1c(CCN2CCOCC2)c2cc(F)ccc2n1CC(=O)NCc1ccc2c(c1)OCO2`: the EC50 result at Cannabinoid receptor 1 (cho) and at Cannabinoid receptor 2 (cho) was “Not Active” throughout.
Consider `Cc1c(CCN2CCOCC2)c2cc(F)ccc2n1CC(=O)NC1CCCC1`, for which the results for the EC50 result on Cannabinoid receptor 1 (cho) and at Cannabinoid receptor 2 (read-out: EC50) were “Not Active” and 5.5 µM, respectively.
Consider `Cc1c(CC(=O)NC2CCCC2)c2cc(Cl)ccc2n1CCN1CCOCC1`, for which the EC50 result on Cannabinoid receptor 1 (cho) is “Not Active”; at Cannabinoid receptor 2 (read-out: EC50) it was 2.7 µM.
Consider `COc1ccc2c(c1)c(CCN1CCOCC1)c(C)n2CC(=O)NC1CCCC1`, for which the EC50 result was “Not Active” on Cannabinoid receptor 1 (cho) and 5.6 µM on Cannabinoid receptor 2 (read-out: EC50).
In the case of `Cc1c(CC(=O)N2CCCCC2)c2cc(Cl)ccc2n1CCN1CCOCC1`, the EC50 entry on Cannabinoid receptor 1 (cho) and on Cannabinoid receptor 2 (cho) was “Not Active” each time.
In the case of `Cc1c(CCN2CCOCC2)c2cc(Cl)ccc2n1CC(=O)N1CCCC1`, the EC50 result on Cannabinoid receptor 1 (cho) and at Cannabinoid receptor 2 (cho) was “Not Active” each time.
Take `Cc1c(CCN2CCOCC2)c2cc(Br)ccc2n1CC(=O)N1CCCCC1`: the EC50 entry at Cannabinoid receptor 1 (cho) and on Cannabinoid receptor 2 (cho) was “Not Active” in each case.
With `COc1ccc2c(c1)c(CC(=O)N1CCCCC1)c(C)n2CCN1CCOCC1`, the values for the EC50 entry at Cannabinoid receptor 1 (cho) and at Cannabinoid receptor 2 (read-out: EC50) were “Not Active” and over 100 µM, respectively.
For `Cc1c(CC(=O)NC2CC2)c2cc(Cl)ccc2n1CCN1CCOCC1`, in that order: “Not Active” and 1.2 µM.
`Cc1c(CCN2CCOCC2)c2cc(Cl)ccc2n1CC(=O)NC1CC1`: the results for the EC50 result at Cannabinoid receptor 1 (cho) and at Cannabinoid receptor 2 (read-out: EC50) were “Not Active” and 5.3 µM, respectively.
On to `COc1ccc2c(c1)c(CCN1CCOCC1)c(C)n2CC(=O)NC1CC1`, for which the EC50 entry at Cannabinoid receptor 1 (cho) and on Cannabinoid receptor 2 (cho) was “Not Active” in each case.
`COc1ccc2c(c1)c(CC(=O)NC1CCCCC1)c(C)n2CCN1CCOCC1`: the values for the EC50 result at Cannabinoid receptor 1 (cho) and at Cannabinoid receptor 2 (read-out: EC50) were “Not Active” and over 100 µM, respectively.
Turning to `Cc1c(CCN2CCOCC2)c2cc(Br)ccc2n1C(=O)N1CCCC1`, the EC50 result at Cannabinoid receptor 1 (cho) and on Cannabinoid receptor 2 (cho) was “Not Active” throughout.
In the case of `Cc1c(CCN2CCOCC2)c2cc(F)ccc2n1CC(=O)N1CCCC1`, the concentration for a half-maximal effect (EC50) result on Cannabinoid receptor 1 (cho) and on Cannabinoid receptor 2 (cho) was “Not Active” throughout.
For the molecule `COc1ccc2c(c1)c(CCN1CCOCC1)c(C)n2CC(=O)N1CCCCC1`, the EC50 entry at Cannabinoid receptor 1 (cho) is “Not Active”; at Cannabinoid receptor 2 (read-out: EC50), 41.9 µM.
Regarding `Cc1c(CC(=O)N2CCCC2)c2cc(Cl)ccc2n1CCN1CCOCC1`, the 50% effective concentration (EC50) entry on Cannabinoid receptor 1 (cho) and at Cannabinoid receptor 2 (cho) was “Not Active” in each case.
For the molecule `Cc1c(CCN2CCOCC2)c2cc(F)ccc2n1C(=O)N1CCCC1`, the EC50 result on Cannabinoid receptor 1 (cho) and on Cannabinoid receptor 2 (cho) was “Not Active” throughout.
As for `Cc1c(CCN2CCOCC2)c2cc(Br)ccc2n1CC(=O)NC1CCCC1`, the EC50 entry was “Not Active” at Cannabinoid receptor 1 (cho) and 20.2 µM at Cannabinoid receptor 2 (read-out: EC50).
With `COc1ccc2c(c1)c(CC(=O)NC1CCCC1)c(C)n2CCN1CCOCC1`, the EC50 entry at Cannabinoid receptor 1 (cho) and on Cannabinoid receptor 2 (cho) was “Not Active” in each case.
For the molecule `Cc1c(CCN2CCOCC2)c2cc(Cl)ccc2n1CC(=O)N1CCCCC1`, the EC50 entry at Cannabinoid receptor 1 (cho) and on Cannabinoid receptor 2 (cho) was “Not Active” throughout.
As for `Cc1c(CCN2CCOCC2)c2cc(F)ccc2n1CC(=O)NCC1CC1`, the EC50 result was “Not Active” on Cannabinoid receptor 1 (cho) and 4.2 µM on Cannabinoid receptor 2 (read-out: EC50).
`Cc1c(CCN2CCOCC2)c2cc(F)ccc2n1CC(=O)N1CCCCC1`: the EC50 entry on Cannabinoid receptor 1 (cho) and on Cannabinoid receptor 2 (cho) was “Not Active” each time.
Regarding `Cc1c(CCN2CCOCC2)c2cc(Cl)ccc2n1CC(=O)NC1CCCC1`, the concentration giving a half-maximal response (EC50) entry at Cannabinoid receptor 1 (cho) is “Not Active”; at Cannabinoid receptor 2 (read-out: EC50) it was 16.1 µM.
Taken in the same sequence, the figures for `Cc1c(CC(=O)NC2CC2)c2cc(F)ccc2n1CCN1CCOCC1` were “Not Active” and 4.1 µM.
Take `COc1ccc2c(c1)c(CCN1CCOCC1)c(C)n2CC(=O)NC1CCCCC1`: the EC50 result on Cannabinoid receptor 1 (cho) is “Not Active”; on Cannabinoid receptor 2 (read-out: EC50), 11.6 µM.
For `Cc1c(CC(=O)NC2CCCC2)c2cc(F)ccc2n1CCN1CCOCC1`, in test [1], the “Ratio EC50” value is recorded as over 1000. Moreover, the EC50 entry at Cannabinoid receptor 1 (cho) was “Not Active”; at Cannabinoid receptor 2 (read-out: EC50), 0.476 µM.
Regarding `COc1ccc2c(c1)c(CC(=O)NC1CC1)c(C)n2CCN1CCOCC1`, the EC50 result on Cannabinoid receptor 1 (cho) and at Cannabinoid receptor 2 (cho) was “Not Active” throughout.
For `COc1ccc2c(c1)c(CC(=O)NCc1ccc3c(c1)OCO3)c(C)n2CCN1CCOCC1`, the EC50 entry on Cannabinoid receptor 1 (cho) and at Cannabinoid receptor 2 (cho) was “Not Active” throughout.
Take `Cc1c(CC(=O)NCc2ccc3c(c2)OCO3)c2cc(Cl)ccc2n1CCN1CCOCC1`: the EC50 result on Cannabinoid receptor 1 (cho) and on Cannabinoid receptor 2 (cho) was “Not Active” in each case.
For the molecule `Cc1c(CC(=O)NCc2ccc3c(c2)OCO3)c2cc(F)ccc2n1CCN1CCOCC1`, the EC50 entry on Cannabinoid receptor 1 (cho) and at Cannabinoid receptor 2 (cho) was “Not Active” each time.
With `COc1ccc2c(c1)c(CCN1CCOCC1)c(C)n2CC(=O)NCc1ccc2c(c1)OCO2`, the results for the EC50 entry on Cannabinoid receptor 1 (cho) and at Cannabinoid receptor 2 (read-out: EC50) were “Not Active” and 28.1 µM, respectively.
For `COc1ccc2c(c1)c(CCN1CCOCC1)c(C)n2C(=O)N1CCCC1`, in that order: “Not Active” and 26.4 µM.
